In ChEMBL document CHEMBL3588757, “Structure-based design, synthesis and biological testing of piperazine-linked bis-epipodophyllotoxin etoposide analogs” (Bioorg Med Chem, 2015):

Key:
Type in all cases: functional
[1] = test system: HCT-116; assay: Cytotoxicity against human HCT116 cells assessed as cell growth at 50 uM by SRB assay; details: read-out: Activity
How it was run: (§1)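 Measured in the NCI-60 human tumour cell line panel using five-dose testing. Growth was recorded at each dose for each cell line, and a GI50 was derived for each line.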

[2] = test system: UACC-257; assay: Cytotoxicity against human UACC257 cells assessed as cell growth at 50 uM by SRB assay; details: read-out: Activity
[3] = test system: IGROV-1; assay: Cytotoxicity against human IGROV1 cells assessed as cell growth at 50 uM by SRB assay; details: read-out: Activity
[4] = test system: OVCAR-4; assay: Cytotoxicity against human OVCAR4 cells assessed as cell growth at 50 uM by SRB assay; details: read-out: Activity
[5] = test system: 786-0; assay: Cytotoxicity against human 786-0 cells assessed as cell growth at 50 uM by SRB assay; details: read-out: Activity
[6] = test system: TK-10; assay: Cytotoxicity against human TK10 cells assessed as cell growth at 50 uM by SRB assay; details: read-out: Activity
[7] = test system: MDA-MB-231; assay: Cytotoxicity against human MDA-MB-231/ATCC cells assessed as cell growth at 50 uM by SRB assay; details: read-out: Activity
[8] = test system: NCI-H226; assay: Cytotoxicity against human NCI-H226 cells by SRB assay
How it was run: (§2)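 NCI-60 panel screen; 5-dose testing giving GI50 per cell line, plus a single 10 µM one-dose test. Method details not given beyond the NCI screen.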

[9] = test system: NCI-H23; assay: Cytotoxicity against human NCI-H23 cells by SRB assay; how it was run: as §2
[10] = test system: KM12; assay: Cytotoxicity against human KM12 cells by SRB assay; how it was run: as §2
[11] = test system: SF-268; assay: Cytotoxicity against human SF268 cells by SRB assay; how it was run: as §2
[12] = test system: MDA-MB-435; assay: Cytotoxicity against human MDA-MB-435 cells by SRB assay; how it was run: as §2
[13] = test system: SK-MEL-5; assay: Cytotoxicity against human SK-MEL-5 cells by SRB assay; how it was run: as §2
[14] = test system: OVCAR-3; assay: Cytotoxicity against human OVCAR3 cells by SRB assay; how it was run: as §2
[15] = test system: DU-145; assay: Cytotoxicity against human DU145 cells by SRB assay; how it was run: as §1
[16] = test system: MOLT-4; assay: Cytotoxicity against human MOLT4 cells assessed as cell growth at 0.005 uM by SRB assay; details: read-out: Activity
[17] = test system: HCT-15; assay: Cytotoxicity against human HCT15 cells assessed as cell growth at 0.005 uM by SRB assay; details: read-out: Activity; how it was run: as §1
[18] = test system: M14; assay: Cytotoxicity against human M14 cells assessed as cell growth at 0.005 uM by SRB assay; details: read-out: Activity
[19] = test system: UACC-62; assay: Cytotoxicity against human UACC62 cells assessed as cell growth at 0.005 uM by SRB assay; details: read-out: Activity
[20] = test system: CAKI-1; assay: Cytotoxicity against human Caki1 cells assessed as cell growth at 0.005 uM by SRB assay; details: read-out: Activity
[21] = test system: UO-31; assay: Cytotoxicity against human UO31 cells assessed as cell growth at 0.005 uM by SRB assay; details: read-out: Activity
[22] = test system: T47D; assay: Cytotoxicity against human T47D cells assessed as cell growth at 0.005 uM by SRB assay; details: read-out: Activity
[23] = test system: CCRF-CEM; assay: Cytotoxicity against human CCRF-CEM cells assessed as cell growth at 0.05 uM by SRB assay; details: read-out: Activity
[24] = test system: SF-295; assay: Cytotoxicity against human SF295 cells assessed as cell growth at 0.05 uM by SRB assay; details: read-out: Activity
[25] = test system: UACC-62; assay: Cytotoxicity against human UACC62 cells assessed as cell growth at 0.05 uM by SRB assay; details: read-out: Activity
[26] = test system: IGROV-1; assay: Cytotoxicity against human IGROV1 cells assessed as cell growth at 0.05 uM by SRB assay; details: read-out: Activity; how it was run: as §1
[27] = test system: T47D; assay: Cytotoxicity against human T47D cells assessed as cell growth at 0.05 uM by SRB assay; details: read-out: Activity
[28] = test system: HOP-92; assay: Cytotoxicity against human HOP92 cells assessed as cell growth at 0.5 uM by SRB assay; details: read-out: Activity; how it was run: as §1
[29] = test system: SF-539; assay: Cytotoxicity against human SF539 cells assessed as cell growth at 0.5 uM by SRB assay; details: read-out: Activity
[30] = test system: OVCAR-3; assay: Cytotoxicity against human OVCAR3 cells assessed as cell growth at 0.5 uM by SRB assay; details: read-out: Activity
[31] = test system: A498; assay: Cytotoxicity against human A498 cells assessed as cell growth at 0.5 uM by SRB assay; details: read-out: Activity
[32] = test system: PC-3; assay: Cytotoxicity against human PC3 cells assessed as cell growth at 0.5 uM by SRB assay; details: read-out: Activity
[33] = test system: HOP-62; assay: Cytotoxicity against human HOP62 cells assessed as cell growth at 5 uM by SRB assay; details: read-out: Activity; how it was run: as §1
[34] = test system: NCI-H460; assay: Cytotoxicity against human NCI-H460 cells assessed as cell growth at 5 uM by SRB assay; details: read-out: Activity
[35] = test system: COLO 205; assay: Cytotoxicity against human COLO205 cells assessed as cell growth at 5 uM by SRB assay; details: read-out: Activity
[36] = test system: SNB-75; assay: Cytotoxicity against human SNB75 cells assessed as cell growth at 5 uM by SRB assay; details: read-out: Activity
[37] = test system: SK-MEL-28; assay: Cytotoxicity against human SK-MEL-28 cells assessed as cell growth at 5 uM by SRB assay; details: read-out: Activity
[38] = test system: A498; assay: Cytotoxicity against human A498 cells assessed as cell growth at 5 uM by SRB assay; details: read-out: Activity
[39] = test system: DU-145; assay: Cytotoxicity against human DU145 cells assessed as cell growth at 5 uM by SRB assay; details: read-out: Activity; how it was run: as §1
[40] = test system: MDA-MB-231; assay: Cytotoxicity against human MDA-MB-231/ATCC cells assessed as cell growth at 5 uM by SRB assay; details: read-out: Activity
[41] = test system: NCI-H460; assay: Cytotoxicity against human NCI-H460 cells assessed as cell growth at 50 uM by SRB assay; details: read-out: Activity
[42] = read-out: LC50 (the source's name)
[43] = read-out: pLC50 (the source's name) (converted)

SMILES: COc1cc([C@@H]2c3cc4c(cc3[C@@H](NC(=O)CN3CCN(CCCCCCN5CCN(CC(=O)N[C@@H]6c7cc8c(cc7[C@@H](c7cc(OC)c(O)c(OC)c7)[C@H]7C(=O)OC[C@@H]76)OCO8)CC5)CC3)[C@H]3COC(=O)[C@H]23)OCO4)cc(OC)c1O
- growth at 50 µM [1]: 2%
- growth at 50 µM [2]: 41%
- growth at 50 µM [3]: 47%
- growth at 50 µM [4]: 21%
- growth at 50 µM [5]: -10%
- growth at 50 µM [6]: 63%
- growth at 50 µM [7]: 13%
- GI50 ([8]; read-out: GI50): 5.42 µM
- CC50 [8, 42]: > 50 µM
- TGI ([8]; read-out: TGI): 46.8 µM
- GI50 ([8]; read-out: pGI50 (converted)): 5.37 µM
- CC50 [8, 43]: > 50.1 µM
- TGI ([8]; read-out: pTGI (converted)): 46.8 µM
- GI50 ([9]; read-out: GI50): 3.82 µM
- CC50 [9, 42]: > 50 µM
- TGI ([9]; read-out: TGI): 38.6 µM
- GI50 ([9]; read-out: pGI50 (converted)): 3.8 µM
- CC50 [9, 43]: > 50.1 µM
- TGI ([9]; read-out: pTGI (converted)): 38.9 µM
- GI50 ([10]; read-out: GI50): 3.79 µM
- CC50 [10, 42]: > 50 µM
- TGI ([10]; read-out: TGI): > 50 µM
- GI50 ([10]; read-out: pGI50 (converted)): 3.8 µM
- CC50 [10, 43]: > 50.1 µM
- TGI ([10]; read-out: pTGI (converted)): > 50.1 µM
- GI50 ([11]; read-out: GI50): 1.38 µM
- CC50 [11, 42]: > 50 µM
- TGI ([11]; read-out: TGI): > 50 µM
- GI50 ([11]; read-out: pGI50 (converted)): 1.38 µM
- CC50 [11, 43]: > 50.1 µM
- TGI ([11]; read-out: pTGI (converted)): > 50.1 µM
- GI50 ([12]; read-out: GI50): 7.52 µM
- CC50 [12, 42]: > 50 µM
- TGI ([12]; read-out: TGI): > 50 µM
- GI50 ([12]; read-out: pGI50 (converted)): 7.59 µM
- CC50 [12, 43]: > 50.1 µM
- TGI ([12]; read-out: pTGI (converted)): > 50.1 µM
- GI50 ([13]; read-out: GI50): 6.93 µM
- CC50 [13, 42]: > 50 µM
- TGI ([13]; read-out: TGI): > 50 µM
- GI50 ([13]; read-out: pGI50 (converted)): 6.92 µM
- CC50 [13, 43]: > 50.1 µM
- TGI ([13]; read-out: pTGI (converted)): > 50.1 µM
- GI50 ([14]; read-out: GI50): 8.92 µM
- CC50 [14, 42]: > 50 µM
- TGI ([14]; read-out: TGI): > 50 µM
- GI50 ([14]; read-out: pGI50 (converted)): 8.91 µM
- CC50 [14, 43]: > 50.1 µM
- TGI ([14]; read-out: pTGI (converted)): > 50.1 µM
- GI50 ([15]; read-out: GI50): 1.66 µM
- CC50 [15, 42]: > 50 µM
- TGI ([15]; read-out: TGI): > 50 µM
- GI50 ([15]; read-out: pGI50 (converted)): 1.66 µM
- CC50 [15, 43]: > 50.1 µM
- TGI ([15]; read-out: pTGI (converted)): > 50.1 µM
- growth at 0.005 µM [16]: 108%
- growth at 0.005 µM [17]: 90%
- growth at 0.005 µM [18]: 89%
- growth at 0.005 µM [19]: 97%
- growth at 0.005 µM [20]: 89%
- growth at 0.005 µM [21]: 94%
- growth at 0.005 µM [22]: 97%
- growth at 0.05 µM [23]: 95%
- growth at 0.05 µM [24]: 93%
- growth at 0.05 µM [25]: 90%
- growth at 0.05 µM [26]: 105%
- growth at 0.05 µM [27]: 90%
- growth at 0.5 µM [28]: 69%
- growth at 0.5 µM [29]: 71%
- growth at 0.5 µM [30]: 103%
- growth at 0.5 µM [31]: 78%
- growth at 0.5 µM [32]: 80%
- growth at 5 µM [33]: 42%
- growth at 5 µM [34]: 11%
- growth at 5 µM [35]: 54%
- growth at 5 µM [36]: 22%
- growth at 5 µM [37]: 56%
- growth at 5 µM [38]: 54%
- growth at 5 µM [39]: 14%
- growth at 5 µM [40]: 79%
- growth at 50 µM [41]: -28%
